Experimental data published in ChEMBL document CHEMBL3526129, “Species differences in tissue distribution and enzyme activities of arylacetamide deacetylase in human, rat, and mouse” (Drug Metab Dispos, 2012).

Assays:
Type in all cases: ADME
[1] = substrate: CCOc1ccc(NC(C)=O)cc1; assay: Activity of AADAC in rat lung microsome
How it was run: (§1)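 Hydrolase activity of tissue microsomes in 0.2 ml mixtures of 100 mM potassium phosphate (pH 7.4). Microsomal protein: 0.4 mg/ml for flutamide (0.025–0.75 mM) and phenacetin (0.05–4 mM); 0.5 mg/ml for rifampicin (0.005–1 mM). Products measured were FLU-1, p-phenetidine and 25-deacetylrifampicin, within linear ranges. Three independent experiments.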

[2] = substrate: CCOc1ccc(NC(C)=O)cc1; assay: Activity of rat recombinant AADAC
How it was run: (§2)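 Sf21 insect cells were infected with baculovirus carrying intact human, rat or mouse AADAC, harvested after 7 days, and homogenized by freeze-thaw. Homogenate was incubated in 100 mM potassium phosphate (pH 7.4). Flutamide (0.025–0.75 mM) used 0.4 mg/ml; phenacetin (0.05–4 mM) used 0.4 mg/ml for human and 0.2 mg/ml for rat or mouse; rifampicin (0.005–1 mM) used 0.5 mg/ml. Activity was normalized to immunoblot-derived AADAC expression units. Triplicate determinations.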

[3] = substrate: CCOc1ccc(NC(C)=O)cc1; assay: Activity of AADAC in rat jejunum microsome; how it was run: as §1
[4] = substrate: CCOc1ccc(NC(C)=O)cc1; assay: Activity of AADAC in rat liver microsome; how it was run: as §1
[5] = substrate: CCOc1ccc(NC(C)=O)cc1; assay: Activity of AADAC in rat kidney microsome; how it was run: as §1
[6] = substrate: CCOc1ccc(NC(C)=O)cc1; assay: Activity of AADAC in mouse jejunum microsome; how it was run: as §1
[7] = substrate: CCOc1ccc(NC(C)=O)cc1; assay: Activity of AADAC in mouse kidney microsome; how it was run: as §1
[8] = substrate: CCOc1ccc(NC(C)=O)cc1; assay: Activity of mouse recombinant AADAC; how it was run: as §2
[9] = substrate: CCOc1ccc(NC(C)=O)cc1; assay: Activity of AADAC in mouse lung microsome; how it was run: as §1
[10] = substrate: CCOc1ccc(NC(C)=O)cc1; assay: Activity of AADAC in mouse liver microsome; how it was run: as §1
[11] = substrate: CCOc1ccc(NC(C)=O)cc1; assay: (§3) Activity of human recombinant AADAC; how it was run: as §2
[12] = substrate: CO[C@H]1/C=C/O[C@@]2(C)Oc3c(C)c(O)c4c(O)c(c(/C=N/N5CCN(C)CC5)c(O)c4c3C2=O)NC(=O)/C(C)=C\C=C\[C@H](C)[C@H](O)[C@@H](C)[C@@H](O)[C@@H](C)[C@H](OC(C)=O)[C@@H]1C; assay: as §3; how it was run: as §2
[13] = substrate: CCOc1ccc(NC(C)=O)cc1; assay: Activity of AADAC in human kidney microsome; how it was run: as §1
[14] = substrate: CCOc1ccc(NC(C)=O)cc1; assay: (§4) Activity of AADAC in human jejunum microsome; how it was run: as §1
[15] = substrate: CO[C@H]1/C=C/O[C@@]2(C)Oc3c(C)c(O)c4c(O)c(c(/C=N/N5CCN(C)CC5)c(O)c4c3C2=O)NC(=O)/C(C)=C\C=C\[C@H](C)[C@H](O)[C@@H](C)[C@@H](O)[C@@H](C)[C@H](OC(C)=O)[C@@H]1C; assay: as §4; how it was run: as §1
[16] = substrate: CCOc1ccc(NC(C)=O)cc1; assay: (§5) Activity of AADAC in human liver microsome; how it was run: as §1
[17] = substrate: CO[C@H]1/C=C/O[C@@]2(C)Oc3c(C)c(O)c4c(O)c(c(/C=N/N5CCN(C)CC5)c(O)c4c3C2=O)NC(=O)/C(C)=C\C=C\[C@H](C)[C@H](O)[C@@H](C)[C@@H](O)[C@@H](C)[C@H](OC(C)=O)[C@@H]1C; assay: as §5; how it was run: as §1
[18] = substrate: CCOc1ccc(NC(C)=O)cc1; assay: Activity of AADAC in human lung microsome; how it was run: as §1

B1: Arylacetamide deacetylase (Rattus norvegicus) (protein)
chain: MGRTIFLLISVVLVAYYIYIPLPDDIEEPWKIILGNTLLKLGGDLASFGELLGLNHFMDTVQLFMRFQVVPPTSDENVTVMETDFNSVPVRIYIPKRKSTTLRRGLFFIHGGGWCLGSAAYFMYDTLSRRTAHRLDAVVVSTDYGLAPKYHFPKQFEDVYHSLRWFLQEDILEKYGVDPRRVGVSGDSAGGNLTAAVTQQILQDPDVKIKLKVQALIYPALQALDMNVPSQQENSQYPLLTRSLLIRFWSEYFTTDRDLEKAMLLNQHVPVEFSHLLQFVNWSSLLPQRYKKGYFYKTPTPGSLELAQKYPGFTDVKACPLLANDSILHHLPMTYIITCQYDVLRDDGLMYVKRLQNTGVHVTHHHIEDGFHGALTLPGLKITYRMQNQYLNWLHKNL
Km [1]: 5.3 mM | Vmax [1]: 0.0001 µmol/min/mg | Km [2]: 5.8 mM | Km [3]: 4.6 mM | Vmax [3]: 0.0003 µmol/min/mg | Km [4]: 29.8 mM | Vmax [4]: 0.0059 µmol/min/mg | Km [5]: 9.3 mM | Vmax [5]: 0.0006 µmol/min/mg

B2: Arylacetamide deacetylase (Mus musculus) (protein)
chain: MGKTISLLISVVLVAYYLYIPLPDAIEEPWKVVWETAFVKIGTDLASFGELLGISHFMETIQLLMSFQEVPPTSDEHVTVMETAFDSVPVRIYIPKRKSMALRRGLFYIHGGGWCLGSAAHFSYDTLSRWTAHKLDAVVVSTDYGLAPKHHFPRQFEDVYRSLRWFLQEDVLEKYGVDPRRVGVSGDSAGGNLAAAVTQQLIQDPDVKIKLKVQALIYPALQALDTNVPSQQEGSHFPVLTRSLMVRFWSEYFTTDRGLEKAMLLNQHVPMESSHLLQFVNWSSLLPERYKKSPVYKNPTPGSSELAQKYPGFIDVKACPLLANDNILHHLPKTYIITCQYDVLRDDGLMYVKRLQNVGVHVTHHHVEDGFHGTFSFPGLKLSERMKNQYLSWLIKNL
Km [6]: 11.2 mM | Vmax [6]: 0.0014 µmol/min/mg | Km [7]: 7.1 mM | Vmax [7]: 0.0029 µmol/min/mg | Km [8]: 1.6 mM | Km [9]: 2.9 mM | Vmax [9]: 0.0001 µmol/min/mg | Km [10]: 9.8 mM | Vmax [10]: 0.0171 µmol/min/mg

B3: Arylacetamide deacetylase (Homo sapiens) (protein)
chain: MGRKSLYLLIVGILIAYYIYTPLPDNVEEPWRMMWINAHLKTIQNLATFVELLGLHHFMDSFKVVGSFDEVPPTSDENVTVTETKFNNILVRVYVPKRKSEALRRGLFYIHGGGWCVGSAALSGYDLLSRWTADRLDAVVVSTNYRLAPKYHFPIQFEDVYNALRWFLRKKVLAKYGVNPERIGISGDSAGGNLAAAVTQQLLDDPDVKIKLKIQSLIYPALQPLDVDLPSYQENSNFLFLSKSLMVRFWSEYFTTDRSLEKAMLSRQHVPVESSHLFKFVNWSSLLPERFIKGHVYNNPNYGSSELAKKYPGFLDVRAAPLLADDNKLRGLPLTYVITCQYDLLRDDGLMYVTRLRNTGVQVTHNHVEDGFHGAFSFLGLKISHRLINQYIEWLKENL
Km [11]: 1.8 mM | Km [12]: 0.2 mM | Km [13]: 2.3 mM | Vmax [13]: 0.0004 µmol/min/mg | Km [14]: 2.5 mM | Vmax [14]: 0.01 µmol/min/mg | Km [15]: 0.3 mM | Vmax [15]: 0.000212 µmol/min/mg | Km [16]: 3.3 mM | Vmax [16]: 0.0036 µmol/min/mg | Km [17]: 0.4 mM | Vmax [17]: 0.000273 µmol/min/mg | Km [18]: 7.4 mM | Vmax [18]: 0.0008 µmol/min/mg
